From publication PMC3553303 (Biochemical pharmacology, 2012) come the findings set out here.

The target of one assay is bombesin receptor (BB2) (Homo sapiens, UniProt P30550). It counts as binding. Particulars: read-out: Ki, displacement of [125I][Tyr4]bombesin; PC3 cells. In general terms: In a radioligand displacement assay an active substance lowers the binding of a labelled ligand.
The target in assay [1] is T1, FPR2 (Homo sapiens, UniProt P25090).
T1 sequence (P25090 1-351): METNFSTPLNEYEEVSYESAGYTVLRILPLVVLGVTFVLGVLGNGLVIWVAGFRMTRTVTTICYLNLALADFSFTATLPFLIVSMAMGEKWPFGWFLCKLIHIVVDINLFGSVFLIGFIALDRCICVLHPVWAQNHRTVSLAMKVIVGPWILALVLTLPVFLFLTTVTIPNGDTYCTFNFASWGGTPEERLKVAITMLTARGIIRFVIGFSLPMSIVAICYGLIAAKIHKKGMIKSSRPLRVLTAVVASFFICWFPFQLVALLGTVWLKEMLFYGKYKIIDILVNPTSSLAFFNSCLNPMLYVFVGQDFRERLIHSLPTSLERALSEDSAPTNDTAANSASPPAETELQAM
Briefly: PathHunter β-arrestin recruitment, FPR2-CHO-K1 cells. The class given is cell-based. The following applies: read-out: β-arrestin recruitment EC50. In short, it runs like this:
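The assay used the PathHunter enzyme-fragment complementation format in FPR2-transfected CHO-K1 cells. Thawed cells were plated at 5000/well in the kit medium and held 48 h at 37 °C with 5% CO2. Test compound was serially diluted at constant DMSO and added for 90 min at 37 °C, then detection reagent for 60 min at room temperature. Chemiluminescence was read.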

Assay [2] addresses T2, FPR1 (Homo sapiens, UniProt P21462).
T2 sequence (P21462 1-350): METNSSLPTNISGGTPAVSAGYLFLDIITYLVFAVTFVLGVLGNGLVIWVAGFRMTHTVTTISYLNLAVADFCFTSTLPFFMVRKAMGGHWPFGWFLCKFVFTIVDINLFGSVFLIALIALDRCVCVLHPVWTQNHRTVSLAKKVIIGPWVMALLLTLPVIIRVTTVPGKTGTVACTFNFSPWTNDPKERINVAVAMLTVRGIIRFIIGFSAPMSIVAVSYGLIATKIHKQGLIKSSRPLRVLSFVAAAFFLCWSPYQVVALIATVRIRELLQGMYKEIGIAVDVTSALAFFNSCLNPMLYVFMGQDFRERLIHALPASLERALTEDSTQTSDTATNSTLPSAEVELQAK
Put plainly: PathHunter β-arrestin recruitment, FPR1-CHO-K1 cells. The class given is cell-based. The following applies: read-out: β-arrestin recruitment EC50. (In general: Activated receptors often draw arrestin, which recruitment assays turn into a signal.)

Assay [3] has as its target T1, FPR2. Briefly: Ca2+ mobilization in FPR2-HL-60 cells. It counts as cell-based. The following applies: percentage of the response induced by 5 nM WKYMVM. (A change in cytosolic calcium serves as a functional read-out for many receptors and channels.)
A further assay relates to human neutrophils. Put plainly: Neutrophil chemotaxis assay. It counts as cell-based. The following applies: read-out: Neutrophils Chemotaxis EC50, N.A. = non-active.
Assay [4] deals with T2, FPR1. Briefly: Ca2+ mobilization in FPR1-HL-60 cells. It counts as cell-based. Particulars: percentage of the response induced by 5 nM fMLF.

Chain of bombesin receptor (BB2) (P30550 whole entry): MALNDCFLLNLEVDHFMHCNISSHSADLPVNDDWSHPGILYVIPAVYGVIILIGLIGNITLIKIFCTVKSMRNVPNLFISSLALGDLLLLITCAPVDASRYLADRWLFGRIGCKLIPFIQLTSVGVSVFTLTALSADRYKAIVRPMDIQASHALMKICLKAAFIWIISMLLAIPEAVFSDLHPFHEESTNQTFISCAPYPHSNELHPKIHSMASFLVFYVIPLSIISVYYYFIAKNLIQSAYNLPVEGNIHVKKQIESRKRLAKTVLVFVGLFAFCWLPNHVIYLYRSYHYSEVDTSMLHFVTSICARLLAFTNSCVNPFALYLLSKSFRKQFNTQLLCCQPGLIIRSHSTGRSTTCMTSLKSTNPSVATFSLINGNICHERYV

As to `COc1ccc(C2(CNC(=O)[C@](C)(Cc3c[nH]c4ccccc34)NC(=O)Nc3ccc([N+](=O)[O-])cc3)CCCCC2)nc1` [PD176252], the Ki on bombesin receptor (BB2) worked out at 66 nM. The EC50 on FPR2 [1] was found to be 8800 ± 2000 nM; on FPR1 [2] it was 3800 ± 1100 nM; in the assay with human neutrophils it was 810 ± 220 nM. Further, the “Ca2+ Mobilization in HL-60 cells FPR2 Efficacy” value at FPR2 [3] is given as 90%. The “Ca2+ Mobilization in HL-60 cells FPR1 Efficacy” value on FPR1 [4] is reported as 100%.

For the molecule `C[C@@](Cc1c[nH]c2ccccc12)(NC(=O)Nc1ccc([N+](=O)[O-])cc1)C(=O)NCC1(c2ccccn2)CCCCC1` [PD168368], the EC50 came out at 11100 ± 2800 nM at FPR2 [1] and 700 ± 150 nM with human neutrophils. Besides, the “Ca2+ Mobilization in HL-60 cells FPR2 Efficacy” value on FPR2 [3] turned out to be 75%.

In general, Ki refers to the dissociation constant of the complex between target and ligand, obtained from inhibition or displacement. What is called EC50 is the concentration giving half of the maximal effect.
